E-selectin induc = E-selectin induction in HUVECs, primary screen, imaging, HUVEC, immunofluorescence imaging, single point | normalized: neutral wells 0, TNF-alpha wells 100 | P16581 | activation, % at 7.58 µM | 0.37% of 260,000 active;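 active = mean E-selectin-positive cell signal at least 10% of the positive control, reached in at least 60% of replicates, without over 20% cell loss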
Target sequence (P16581 whole entry, looked up): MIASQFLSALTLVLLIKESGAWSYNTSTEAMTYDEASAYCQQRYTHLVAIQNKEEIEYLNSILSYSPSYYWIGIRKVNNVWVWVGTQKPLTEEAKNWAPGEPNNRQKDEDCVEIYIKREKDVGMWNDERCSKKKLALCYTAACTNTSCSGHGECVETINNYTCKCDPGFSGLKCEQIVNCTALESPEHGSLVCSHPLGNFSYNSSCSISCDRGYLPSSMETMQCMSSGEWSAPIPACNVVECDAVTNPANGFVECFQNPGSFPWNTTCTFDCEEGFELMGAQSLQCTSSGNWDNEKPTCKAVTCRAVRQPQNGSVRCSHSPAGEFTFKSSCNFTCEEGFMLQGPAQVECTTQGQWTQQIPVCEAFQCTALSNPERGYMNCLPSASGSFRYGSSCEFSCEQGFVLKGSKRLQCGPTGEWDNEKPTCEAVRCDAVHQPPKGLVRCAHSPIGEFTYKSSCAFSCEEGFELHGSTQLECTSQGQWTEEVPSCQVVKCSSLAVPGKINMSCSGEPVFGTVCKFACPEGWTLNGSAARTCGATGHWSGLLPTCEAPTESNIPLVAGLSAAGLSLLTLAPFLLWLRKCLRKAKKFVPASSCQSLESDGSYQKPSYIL
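Test system – human umbilical vein endothelial cells (HUVEC), E-selectin induction · Input – 3,000 HUVEC seeded per well · Buffer or medium – EGM-2, gelatin · Compound dosing – single-point compound dose · Detection – immunofluorescence imaging · Measure – percent E-selectin-positive cells · Controls – TNF-alpha high, DMSO low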
SIRT5 block = SIRT5 desuccinylase inhibitors, primary screen, biochemical, fluorescence imaging, single point, set 5. NAD-dependent protein deacylase sirtuin-5, mitochondrial (Homo sapiens), Q9NXA8. Purified SirT5, succinyl-peptide AMC, trypsin-coupled fluorescence. inhibition, % at 15 µM. 1.1% of 330,000 active. AID 652115, 2013; in the data active = inhibition above about 15%
S100A4 inh HTS = inhibitors of S100A4-myosin IIA peptide binding, primary screen, biochemical, fluorescence polarization, TAMRA-MyoIIA peptide; Protein S100-A4 (Homo sapiens), P26447; inhibition, % at 10.7 µM; 0.14% of 360,000 active; AID 652163, 2013;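 active = mean inhibition of at least 70% across replicates, with every replicate also reaching that level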
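Material: S100A4 monomer protein | Medium: HEPES pH 7.2 with CaCl2, KCl, NaCl, DTT, Triton | Reagent: Labelled myosin peptide probe, 5 nM | Doses: One dose per compound | Times: 5 min incubation before reading | Benchmarks: Neutral control DMSO, positive control TFP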
miR-122 sensor = miR-122 Renilla sensor signal increase in Huh7, primary screen, miR-122 inhibitor project, cell-based, single point, plate reader. 0.3% of 340,000 active. activation (reporter increase), % at 12.5 µM. AID 602342, 2012. Huh7 miR-122 Renilla luciferase sensor, 48 h; neutral wells = 0, positive control = 100;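 active = mean replicate activation score at least 90 and every replicate individually at or above 90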;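 note: higher luciferase means less miR-122 activity so hits act as miR-122 inhibitors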
FGF22 binding = binders of human FGF22 protein, primary screen, FGF22 synaptogenesis inhibitor project, biophysical, thermal shift, single point; Fibroblast growth factor 22 (Homo sapiens), Q9HCT0; activity (Tm shift, normalised), % at 9.99 µM; 1.5% of 340,000 active; recombinant FGF22 thermal shift, SYPRO orange fluorescence; percent of sucrose octasulfate shift, DMSO zero;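 active = mean Tm shift, scaled 0 neutral to 100 positive control, at about 1.3% or above, every replicate too, limit read from the data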
An asterisk follows results filed as active; · = not tested or not shown; [ ] = another dose, or the depositor's remark. Sampled rows, rich in hits. Any-hit rate of the full collection: about 2.5%.

SMILES	E-selectin induc	SIRT5 block	S100A4 inh HTS	miR-122 sensor	FGF22 binding
Nc1ccccc1-c1nnc(SCC(=O)Nc2ccccc2OC(F)F)[nH]c1=O	0	·	3	-4	43*
C[C@@H]1CN([C@H](C)CO)C(=O)c2cc(C#CC(C)(C)O)cnc2O[C@@H]1CN(C)C(=O)c1ccccc1F	-1	-2	4	0[16.7 µM]	0
C[C@@H]1CN([C@@H](C)CO)C(=O)Cc2cc(NC(=O)CCN3CCOCC3)ccc2O[C@@H]1CN(C)C(=O)Nc1ccc(F)cc1	1	5	14	2[16.7 µM]	0
Cc1ccc(S(=O)(=O)Nc2ccc3c(c2)C(=O)N([C@@H](C)CO)C[C@H](C)[C@H](CN(C)S(=O)(=O)c2ccccc2)OCCCC[C@@H](C)O3)cc1	0	24*	-17	4[16.7 µM]	·
O=C(N[C@H]1c2ccccc2C[C@H]1O)C1=C[C@H](c2coc3ccccc3c2=O)C[C@H](OCCCCO)O1	·	-1	-3	·	0
COc1cc(S(=O)(=O)Nc2ccc(C)cc2)ccc1N=Cc1c(C)[nH]n(-c2ccc(C)cc2)c1=O	0	-2	1	·	0
CC(C(=O)Nc1ccc(C(=O)O)c(O)c1)N1C(=O)/C(=C\c2ccco2)SC1=S (centres undefined)	·	·	·	-3	·
COc1ccc2c3c([nH]c2c1)[C@H](CO)N(CC1CCOCC1)CC31CN(C(=O)C2CC2)C1	0	-3	-3	·	0
CC(C)(C)c1ccccc1NC(=O)Cn1cnc2cc([N+](=O)[O-])ccc2c1=O	·	-1	2	18	43*
CCOC(=O)CC(NC(=O)c1cccc2c1C(=O)N(Cc1cccnc1)C2)c1ccc(OCC)c(OC)c1 (centres undefined)	·	-2	-1	8	43*
COc1ccccc1CN1C[C@@H]2C[C@@H](c3ccc(Cl)cc3)N3CCC[C@@]23C1=O	·	0	-6	5	43*
O=C(NCc1ccccn1)[C@@H]1[C@@H](CO)[C@@H]2Cn3c(cccc3=O)[C@@H]2N1CCc1ccccc1	0	16*	-6	·	0
C[C@H](O)C#Cc1ccc2c(c1)O[C@H](CN(C)C(=O)CN(C)C)[C@H](C)CN([C@H](C)CO)S2(=O)=O	0	6	1	·	1
Cc1ccc(S(=O)(=O)Nc2ccc3c(c2)C(=O)N([C@@H](C)CO)C[C@@H](C)[C@H](CN(C)Cc2ccc(C(F)(F)F)cc2)OCCCC[C@@H](C)O3)cc1	·	18*	-17	-16[16.7 µM]	-1
O=C(C[C@H]1CC[C@@H]2[C@H](COC[C@H](O)CN2C(=O)C2CCCC2)O1)NCc1ccncc1	0	-5	-7	122*[16.7 µM]	0
COc1ccc(-c2nc(CN3CCN(c4ncnc5ccccc45)CC3)c(C)o2)c(OC)c1	·	0	0	·	44*
Cc1csc(NC(=O)c2cc(-c3ccncc3)nc3ccccc23)n1	0	1	-4	·	44*
C[C@@H]1CN([C@H](C)CO)C(=O)Cc2cc(NC(=O)CCCN(C)C)ccc2O[C@H]1CN(C)C	1	-2	1	-6[16.7 µM]	0
O=C(c1ccncc1)N1CC(=O)N2[C@H](CO)[C@H](c3ccc(-c4ccccc4)cc3)[C@H]2C1	0	2	16	·	·
O=C(CN(c1ccc(F)cc1)S(=O)(=O)c1ccccc1)Nc1ccccc1C(=O)O	·	1	2	0	43*
Cc1occc1C(=O)N/N=C/c1cnn(C)c1C	-3	·	·	16	·
CCOC(=O)c1nnn(CC(=O)N2N=C(c3ccccc3)CC2c2ccccc2)c1C(=O)OCC (centres undefined)	·	·	·	5	·
COc1ccc(N2CCN(C(=O)c3cccc(NC4=NC5CS(=O)(=O)CC5S4)c3)CC2)cc1 (centres undefined)	53*	-2	2	8	-1
O=C(C[C@H]1CC[C@H](NS(=O)(=O)c2cccc(F)c2)[C@@H](CO)O1)N1CCCCC1	0	-1	3	·	0
CCC(=O)N1CC[C@H]2[C@H](CO)Nc3ccc(-c4ccc(OC)cc4)cc3[C@H]21	1	·	·	-2[16.7 µM]	0
SMILES	E-selectin induc	SIRT5 block	S100A4 inh HTS	miR-122 sensor	FGF22 binding
C[C@H](CO)N1C[C@H](C)[C@@H](CN(C)C(=O)Nc2ccc(C(F)(F)F)cc2)Oc2ccc(NC(=O)Cc3cn(C)c4ccccc34)cc2CC1=O	34*	4	1	-6[16.7 µM]	0
CCCC(=O)Nc1ccc2c(c1)OC[C@@H](C)N(Cc1ccncc1)C[C@@H](C)[C@H](OC)CN(C)C2=O	0	0	3	-9[16.7 µM]	0
O=C(CN1CCOCC1)N1CC2(C1)[C@H](c1ccccc1)[C@H](CO)N2Cc1ccc(F)cc1	0	-3	35	·	0
CN(C)c1nc(NCc2ccccc2)nc(SCC(=O)Nc2ccc(Cl)c(Cl)c2)n1	·	·	·	5	·
N#CCCn1nnc2ccccc21	·	·	·	-3	·
Cc1ccc(-c2nn(CCC(=O)O)cc2/C=C\C(=O)c2ccc(Br)cc2)cc1	·	2	-3	11	15*
C[C@@H]1CN([C@@H](C)CO)C(=O)c2cccc(NC(=O)NC3CCCCC3)c2O[C@@H]1CN(C)Cc1ccc(C(F)(F)F)cc1	0	5	-7	8[16.7 µM]	0
Nc1ccc(-c2c3ccc(=O)cc-3oc3cc(O)ccc23)cc1C(=O)O	·	19*	9	·	0
COc1cccc(N/N=C(\C#N)S(=O)(=O)C(C)(C)C)c1	-1	18*	-5	-2	·
CC(N=C1CC(C)(C)CC(=O)/C1=C(/O)CCCN1C(=O)c2ccccc2C1=O)C(=O)O (centres undefined)	·	6	-5	3	43*
Cc1ccc(C(=O)NCc2ccco2)cc1S(=O)(=O)Nc1cccc(C)c1C	·	·	·	244*	·
CCOc1ccc(S(=O)(=O)Nc2ccc(C(=O)NNC(=O)c3ccncc3)cc2)cc1	-1	-4	-4	3	0
C[C@@H]1CN([C@@H](C)CO)C(=O)c2cc(C#Cc3ccc(F)cc3)cnc2O[C@H]1CN(C)S(C)(=O)=O	0	-5	13	-4[16.7 µM]	0
C/C=C/c1ccc2c(c1)O[C@H](CN(C)Cc1cccc(F)c1)[C@@H](C)CN([C@@H](C)CO)S2(=O)=O	1	17*	23	·	0
CCOC(=O)N1CCN(S(=O)(=O)c2cccs2)CC1	·	·	·	-10	·
O=C(COC(=O)/C=C/c1ccccc1[N+](=O)[O-])Nc1ccc(S(=O)(=O)N2CCOCC2)cc1	0	·	-6	4	43*
COc1ccc(C(=O)OCC(=O)N2C(C)CCCC2C)cc1[N+](=O)[O-] (centres undefined)	0	5	-3	·	43*
O=C(CCN1CCCCC1)N[C@H]1CC[C@@H](CCn2cc(-c3cccc(F)c3)nn2)O[C@H]1CO	0	0	5	·	0
CNC[C@@H]1Oc2ccc(NC(=O)CCCN(C)C)cc2CC(=O)N([C@H](C)CO)C[C@H]1C	2	-4	3	·	·
CCc1cccc(N=c2c([N+](=O)[O-])nn(-c3ccc(Cl)cc3)n2O)c1	·	-1	-11	·	0

Screening results as filed in PubChem BioAssay.
